# Source: ChEMBL document CHEMBL4219166, “Evaluation of analogues of furan-amidines as inhibitors of NQO2” (Bioorg Med Chem Lett, 2018)
# Activity calls are given as the source filed them. The rule behind the calls is not given here.
# Key:
# [1] = biological target: T1, Ribosyldihydronicotinamide dehydrogenase [quinone] (Homo sapiens, UniProt P16083); experiment: Inhibition of recombinant human NQO2 assessed as change in rate of decolouration of DCPIP measured over 1 min by spectrophotometric method
# T1 sequence (P16083 whole entry): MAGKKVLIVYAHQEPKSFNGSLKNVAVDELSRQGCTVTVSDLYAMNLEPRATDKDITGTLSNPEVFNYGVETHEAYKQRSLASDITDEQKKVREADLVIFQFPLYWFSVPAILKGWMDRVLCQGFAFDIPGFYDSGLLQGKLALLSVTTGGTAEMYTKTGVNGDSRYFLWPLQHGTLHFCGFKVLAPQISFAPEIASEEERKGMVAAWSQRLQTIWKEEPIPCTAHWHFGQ
# Procedure, shortened: (§1)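 The NQO2 enzymatic activity was followed spectrophotometrically as the decolouration of the blue redox dye 2,6-dichlorophenolindophenol (DCPIP) at pH 7.4.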
# [2] = tested on: Plasmodium falciparum; experiment: Antimalarial activity against Plasmodium falciparum 3D7 asexual cultures grown under 5% haematocrit assessed as decrease in parasite DNA level by flow cytometry; format: functional, organism-based
# [3] = biological target: T2, Ribosyldihydronicotinamide dehydrogenase [quinone] (Homo sapiens) (UniProt P16083); experiment: Inhibition of recombinant human NQO2 assessed as change in rate of decolouration of DCPIP at 10 uM measured over 1 min by spectrophotometric method; procedure, shortened: as §1
# T2 sequence (whole entry): T1 sequence (P16083 whole entry)
SMILES,IC50 [1] [nM],IC50 [2] [nM],inhibition [3]
CC(=O)Nc1cccc(-c2ccc(-c3ccccc3)o2)c1,1140,–,–
N=C(N)c1ccc(-c2ccc(-c3ccccc3)s2)cc1,773,18900,–
N=C(NO)c1ccc(-c2ccc(-c3ccccc3)o2)cc1,–,–,inactive
CC(=N)Nc1ccc(-c2ccc(-c3ccccc3)s2)cc1,–,970,inactive
N=C(N)c1ccc(-c2ccc(-c3ccccc3)o2)cc1,–,1500,–
N=C(N)c1ccc(-c2ccc(-c3ccc(C(=N)N)cc3)o2)cc1 [FURAMIDINE],–,0.5,–
CC(=O)Nc1ccc(-c2ccc(-c3ccccc3)o2)cc1,–,–,inactive
Cc1oc(-c2ccc(C(=N)N)cc2)cc1-c1ccccc1,–,–,inactive
CC(=O)Nc1cccc(-c2ccc(-c3ccccc3)s2)c1,2000,–,–
N=C(N)c1ccc(-c2nc(-c3ccccc3)c[nH]2)cc1,1110,5300,–
COC(=N)c1ccc(-c2ccc(-c3ccccc3)o2)cc1,–,–,inactive
Cn1cc(-c2ccccc2)nc1-c1ccc(C(=N)N)cc1,–,–,inactive
CC(=N)Nc1ccc(-c2ccc(-c3ccccc3)o2)cc1,–,770,inactive
